Test results from ChEMBL document CHEMBL2029334 (Bioorg Med Chem Lett, 2012).
Activity calls are given as the source filed them. The calls are words filed in the database; no cut-off is given here.

Columns and labels:
[1] = organism: Canis familiaris; assay: Wake promoting activity in dog; format: functional, organism-based; settings: Canis lupus familiaris
[2] = target: Cytochrome P450 3A4 (Homo sapiens, UniProt P08684); assay: Inhibition of CYP3A4; format: ADME
[3] = tested on: Plasma; assay: Plasma concentration in human at efficacious dose; format: ADME, cell-free
[4] = target: Cytochrome P450 2D6 (Homo sapiens, UniProt P10635); assay: Inhibition of CYP2D6; format: ADME
[5] = tested on: Rattus norvegicus; assay: Wake promoting activity in rat assessed as total time awake at 100 mg/kg, ip over a period of 3 hrs after dosing; format: functional; settings: route intraperitoneal
[6] = target: Cytochrome P450 2C19 (Homo sapiens, UniProt P33261); assay: Inhibition of CYP2C19; format: ADME
[7] = target: Sodium-dependent dopamine transporter (Rattus norvegicus, UniProt P23977); assay: Displacement of 3H-WIN-35428 from DAT in rat striata after 120 mins
[8] = target: CYP2C19 (Homo sapiens, UniProt P33261); assay: Inhibition of CYP2C19 at 10 uM; format: ADME
[9] = tested on: Brain; assay: AUC (0 to t) in rat brain at 116 mg/kg, ip; format: ADME, organism-based; set-up: dose 116 mg/kg, route intraperitoneal; settings: in vivo
[10] = tested on: Plasma; assay: AUC (0 to t) in rat plasma at 116 mg/kg, ip; format: ADME, organism-based; set-up: dose 116 mg/kg, route intraperitoneal; settings: in vivo
[11] = Tmax in rat plasma at 116 mg/kg, ip; format: ADME, organism-based; set-up: dose 116 mg/kg, route intraperitoneal
[12] = Cmax in rat brain at 116 mg/kg, ip; format: ADME, organism-based; set-up: dose 116 mg/kg, route intraperitoneal
[13] = Tmax in rat brain at 116 mg/kg, ip; format: ADME, organism-based; set-up: dose 116 mg/kg, route intraperitoneal
[14] = Cmax in rat plasma at 116 mg/kg, ip; format: ADME, organism-based; set-up: dose 116 mg/kg, route intraperitoneal
[15] = tested on: Rattus norvegicus; assay: Wake promoting activity in rat assessed as total time awake at 30 mg/kg, ip over a period of 3 hrs after dosing; format: functional; settings: route intraperitoneal
[16] = tested on: Brain; assay: AUC (0 to t) in rat brain assessed as 9H-fluoren-9-ol at 116 mg/kg, ip; format: ADME, organism-based; set-up: dose 116 mg/kg, route intraperitoneal; settings: in vivo
Outline: (§1)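 Rats received the parent compound at 116 mg/kg ip in 0.5% methylcellulose/0.2% Tween 80. The metabolite was measured in plasma and brain over time. Cmax is given in ng/g, Tmax in h, and AUC0-t in ng h/g. Values are mean ± SEM, n = 3.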

[17] = tested on: Brain; assay: Tmax in rat brain assessed as 9H-fluoren-9-ol at 116 mg/kg, ip; format: ADME, organism-based; set-up: dose 116 mg/kg, route intraperitoneal; settings: in vivo; outline: as §1
[18] = tested on: Brain; assay: Cmax in rat brain assessed as 9H-fluoren-9-ol at 116 mg/kg, ip; format: ADME, organism-based; set-up: dose 116 mg/kg, route intraperitoneal; settings: in vivo; outline: as §1
[19] = tested on: Plasma; assay: Tmax in rat plasma assessed as 9H-fluoren-9-ol at 116 mg/kg, ip; format: ADME, organism-based; set-up: dose 116 mg/kg, route intraperitoneal; settings: in vivo; outline: as §1
[20] = tested on: Plasma; assay: Cmax in rat plasma assessed as 9H-fluoren-9-ol at 116 mg/kg, ip; format: ADME, organism-based; set-up: dose 116 mg/kg, route intraperitoneal; settings: in vivo; outline: as §1
[21] = tested on: Plasma; assay: AUC (0 to t) in rat plasma assessed as 9H-fluoren-9-ol at 116 mg/kg, ip; format: ADME, organism-based; set-up: dose 116 mg/kg, route intraperitoneal; settings: in vivo; outline: as §1
[22] = tested on: Plasma; assay: Cmax in rat plasma assessed as 9H-fluoren-9-one at 116 mg/kg, ip; format: ADME, organism-based; set-up: dose 116 mg/kg, route intraperitoneal; settings: in vivo; outline: as §1
[23] = tested on: Brain; assay: AUC (0 to t) in rat brain assessed as 9H-fluoren-9-one at 116 mg/kg, ip; format: ADME, organism-based; set-up: dose 116 mg/kg, route intraperitoneal; settings: in vivo; outline: as §1
[24] = tested on: Brain; assay: Cmax in rat brain assessed as 9H-fluoren-9-one at 116 mg/kg, ip; format: ADME, organism-based; set-up: dose 116 mg/kg, route intraperitoneal; settings: in vivo; outline: as §1
[25] = tested on: Plasma; assay: AUC (0 to t) in rat plasma assessed as 9H-fluoren-9-one at 116 mg/kg, ip; format: ADME, organism-based; set-up: dose 116 mg/kg, route intraperitoneal; settings: in vivo; outline: as §1
[26] = tested on: Brain; assay: Tmax in rat brain assessed as 9H-fluoren-9-one at 116 mg/kg, ip; format: ADME, organism-based; set-up: dose 116 mg/kg, route intraperitoneal; settings: in vivo; outline: as §1
[27] = tested on: Plasma; assay: Tmax in rat plasma assessed as 9H-fluoren-9-one at 116 mg/kg, ip; format: ADME, organism-based; set-up: dose 116 mg/kg, route intraperitoneal; settings: in vivo; outline: as §1

Sodium-dependent dopamine transporter, sequence (P23977 whole entry): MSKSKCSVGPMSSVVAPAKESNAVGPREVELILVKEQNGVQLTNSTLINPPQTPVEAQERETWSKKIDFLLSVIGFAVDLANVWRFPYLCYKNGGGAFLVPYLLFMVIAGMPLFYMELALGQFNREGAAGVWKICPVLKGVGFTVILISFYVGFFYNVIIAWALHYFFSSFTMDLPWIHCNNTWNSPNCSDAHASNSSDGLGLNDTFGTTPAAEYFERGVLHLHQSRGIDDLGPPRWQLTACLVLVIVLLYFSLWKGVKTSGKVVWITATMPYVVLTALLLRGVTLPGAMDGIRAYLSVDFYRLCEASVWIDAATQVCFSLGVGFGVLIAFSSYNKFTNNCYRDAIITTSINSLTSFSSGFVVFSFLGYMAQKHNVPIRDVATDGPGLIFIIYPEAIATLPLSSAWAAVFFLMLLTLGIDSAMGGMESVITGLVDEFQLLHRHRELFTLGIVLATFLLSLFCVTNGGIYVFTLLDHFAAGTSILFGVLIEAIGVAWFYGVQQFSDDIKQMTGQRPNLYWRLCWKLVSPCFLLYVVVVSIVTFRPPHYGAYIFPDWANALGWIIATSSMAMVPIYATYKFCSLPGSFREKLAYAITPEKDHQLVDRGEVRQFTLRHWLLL
Cytochrome P450 2C19, sequence (P33261 whole entry): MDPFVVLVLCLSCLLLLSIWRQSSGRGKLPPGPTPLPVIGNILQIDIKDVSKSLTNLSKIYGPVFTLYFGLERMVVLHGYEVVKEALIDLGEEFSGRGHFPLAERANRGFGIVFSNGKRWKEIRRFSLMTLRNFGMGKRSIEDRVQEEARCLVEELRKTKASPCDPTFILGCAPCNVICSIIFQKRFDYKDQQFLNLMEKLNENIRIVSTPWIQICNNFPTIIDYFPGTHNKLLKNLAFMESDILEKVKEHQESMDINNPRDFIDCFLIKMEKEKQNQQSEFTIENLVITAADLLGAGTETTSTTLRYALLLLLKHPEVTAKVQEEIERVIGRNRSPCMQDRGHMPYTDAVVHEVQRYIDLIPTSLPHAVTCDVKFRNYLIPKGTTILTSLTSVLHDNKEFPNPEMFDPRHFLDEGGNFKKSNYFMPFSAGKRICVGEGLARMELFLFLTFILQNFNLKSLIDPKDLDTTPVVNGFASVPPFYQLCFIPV
CYP2C19, sequence (P33261 whole entry): as above
Cytochrome P450 2D6, sequence (P10635 whole entry): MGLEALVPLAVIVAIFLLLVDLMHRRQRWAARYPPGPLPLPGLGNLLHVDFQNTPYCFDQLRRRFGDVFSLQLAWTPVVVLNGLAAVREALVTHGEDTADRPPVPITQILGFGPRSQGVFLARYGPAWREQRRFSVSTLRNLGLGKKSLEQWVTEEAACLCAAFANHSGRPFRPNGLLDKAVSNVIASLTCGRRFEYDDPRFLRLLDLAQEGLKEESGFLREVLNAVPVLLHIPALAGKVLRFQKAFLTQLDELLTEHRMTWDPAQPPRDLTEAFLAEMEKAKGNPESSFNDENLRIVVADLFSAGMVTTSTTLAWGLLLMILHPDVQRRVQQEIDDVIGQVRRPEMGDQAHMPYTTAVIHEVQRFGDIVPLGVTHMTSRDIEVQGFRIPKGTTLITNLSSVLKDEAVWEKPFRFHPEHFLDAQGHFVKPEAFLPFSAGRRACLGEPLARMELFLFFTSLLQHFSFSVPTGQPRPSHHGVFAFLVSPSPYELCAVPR
Cytochrome P450 3A4, sequence (P08684 whole entry): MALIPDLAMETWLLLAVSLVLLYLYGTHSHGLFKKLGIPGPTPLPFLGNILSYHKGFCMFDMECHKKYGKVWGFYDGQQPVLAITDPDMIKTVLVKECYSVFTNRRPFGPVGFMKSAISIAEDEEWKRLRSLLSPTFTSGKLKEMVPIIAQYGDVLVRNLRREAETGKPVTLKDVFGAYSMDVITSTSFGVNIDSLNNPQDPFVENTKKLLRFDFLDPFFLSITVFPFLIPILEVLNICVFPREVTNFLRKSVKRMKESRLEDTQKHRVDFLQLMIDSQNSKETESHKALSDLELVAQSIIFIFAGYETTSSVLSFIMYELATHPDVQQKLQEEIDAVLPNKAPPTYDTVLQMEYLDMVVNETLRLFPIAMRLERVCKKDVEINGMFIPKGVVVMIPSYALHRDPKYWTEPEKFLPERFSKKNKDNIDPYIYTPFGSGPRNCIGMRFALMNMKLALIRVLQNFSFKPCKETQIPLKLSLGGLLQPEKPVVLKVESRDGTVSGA

| Structure (SMILES) | Activity [1] | Time [5] [min] | IC50 [6] [µM] | IC50 [7] [µM] | also measured |
| --- | --- | --- | --- | --- | --- |
| NC(=O)C[S+]([O-])C(c1ccccc1)c1ccccc1 (racemic) [MODAFINIL] | inactive | 117 | – | – | inhibition (INH) [2]: Not Active; concentration [3]: > 30 µM; inhibition (INH) [4]: Not Active |
| NC(=O)[C@H](CO)NC(=O)C[S+]([O-])C1c2ccccc2-c2ccccc21 (mixture of isomers) | inactive | 136 | > 100 | > 100 | – |
| NC(=O)CNC(=O)C[S+]([O-])C1c2ccccc2-c2ccccc21 (racemic) | inactive | 140 | > 100 | > 100 | – |
| CNC(=O)C[S+]([O-])C1c2ccccc2-c2ccccc21 (racemic) | inactive | 83 | – | > 100 | inhibition at 10 µM [8]: 48% |
| CCN(CC)C(=O)C[S+]([O-])C1c2ccccc2-c2ccccc21 (racemic) | inactive | 99 | > 100 | > 100 | – |
| CC(=O)N1CCN(C(=O)C[S+]([O-])C2c3ccccc3-c3ccccc32)CC1 (racemic) | inactive | – | > 100 | > 100 | AUCt [9]: 295 ng·h/g; AUCt [10]: 7501 ng·h/g; Tmax [11]: 48 min; Cmax [12]: 416 ng/g; Tmax [13]: 48 min; Cmax [14]: 6290 ng/g; Time [15]: 146 min |
| O=C(C[S+]([O-])C1c2ccccc2-c2ccccc21)NCCO (racemic) | inactive | 167 | > 100 | > 100 | – |
| NC(=O)[C@@H]1CCCN1C(=O)C[S+]([O-])C1c2ccccc2-c2ccccc21 (mixture of isomers) | inactive | 169 | > 100 | > 100 | – |
| OC1c2ccccc2-c2ccccc21 | – | 163 | – | 9 | AUCt [16]: 11639 ng·h/g; Tmax [17]: 48 min; Cmax [18]: 4384 ng/g; Tmax [19]: 120 min; Cmax [20]: 263 ng/g; AUCt [21]: 1081 ng·h/g |
| O=C(C[S+]([O-])C1c2ccccc2-c2ccccc21)N1CCOCC1 (racemic) | inactive | – | – | > 100 | inhibition at 10 µM [8]: 30%; Time [15]: 158 min |
| NC(=O)C[S+]([O-])C1c2ccccc2-c2ccccc21 (racemic) | inactive | 116 | > 100 | > 100 | – |
| O=C1c2ccccc2-c2ccccc21 | – | – | – | – | Cmax [22]: 255 ng/g; AUCt [23]: 2349 ng·h/g; Cmax [24]: 971 ng/g; AUCt [25]: 939 ng·h/g; Tmax [26]: 48 min; Tmax [27]: 72 min |
| C[C@H](NC(=O)C[S+]([O-])C1c2ccccc2-c2ccccc21)C(N)=O (mixture of isomers) | inactive | 151 | > 100 | > 100 | – |
| O=C(C[S+]([O-])C1c2ccccc2-c2ccccc21)N1CCNCC1 (racemic) | inactive | – | > 100 | > 100 | Time [15]: 119 min |
| CC1([S+]([O-])CC(N)=O)c2ccccc2-c2ccccc21 (racemic) | – | 71 | – | > 100 | inhibition at 10 µM [8]: 26% |
